Measurements published in ChEMBL document CHEMBL4834403, “Design and Synthesis of Novel Epigenetic Inhibitors Targeting Histone Deacetylases, DNA Methyltransferase 1, and Lysine Methyltransferase G9a with In Vivo Efficacy in Multiple Myeloma” (J Med Chem, 2021).
Activity calls are given as the source filed them. The calls are words filed in the database; no cut-off is given here.

How the values were obtained:
[1] = molecular target: DNA (cytosine-5)-methyltransferase 1 (Homo sapiens, UniProt P26358); assay: Inhibition of human DNMT1 enzyme using polydeoxy-inosine polydeoxy-cytosine DNA as substrate incubated for 15 mins in presence of SAM by TR-FRET assay
MM1.S [2] = assay: Induction of DNA hypomethylation in human MM1.S cells assessed as CPG hypomethylation at position 3 at 2 uM measured after 5 days relative to control; type: cell-based; details: time 5.0 day
How it was run: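 MM1.S cells dosed every day for 5 days at 2 μM or 10 nM. DNA methylation at CpGs of the POU4F2 promoter read by pyrosequencing; run in duplicate.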

[3] = molecular target: T1, Histone-lysine N-methyltransferase EHMT2 (Homo sapiens) (UniProt Q96KQ7); assay: Inhibition of G9A in human MM1.S cells assessed as decrease in H3K9Me2 levels up to 1000 nM after 48 hrs by Western blot analysis; type: cell-based; details: dose nM <=1000, time 48.0 hrs
T1 sequence (whole entry): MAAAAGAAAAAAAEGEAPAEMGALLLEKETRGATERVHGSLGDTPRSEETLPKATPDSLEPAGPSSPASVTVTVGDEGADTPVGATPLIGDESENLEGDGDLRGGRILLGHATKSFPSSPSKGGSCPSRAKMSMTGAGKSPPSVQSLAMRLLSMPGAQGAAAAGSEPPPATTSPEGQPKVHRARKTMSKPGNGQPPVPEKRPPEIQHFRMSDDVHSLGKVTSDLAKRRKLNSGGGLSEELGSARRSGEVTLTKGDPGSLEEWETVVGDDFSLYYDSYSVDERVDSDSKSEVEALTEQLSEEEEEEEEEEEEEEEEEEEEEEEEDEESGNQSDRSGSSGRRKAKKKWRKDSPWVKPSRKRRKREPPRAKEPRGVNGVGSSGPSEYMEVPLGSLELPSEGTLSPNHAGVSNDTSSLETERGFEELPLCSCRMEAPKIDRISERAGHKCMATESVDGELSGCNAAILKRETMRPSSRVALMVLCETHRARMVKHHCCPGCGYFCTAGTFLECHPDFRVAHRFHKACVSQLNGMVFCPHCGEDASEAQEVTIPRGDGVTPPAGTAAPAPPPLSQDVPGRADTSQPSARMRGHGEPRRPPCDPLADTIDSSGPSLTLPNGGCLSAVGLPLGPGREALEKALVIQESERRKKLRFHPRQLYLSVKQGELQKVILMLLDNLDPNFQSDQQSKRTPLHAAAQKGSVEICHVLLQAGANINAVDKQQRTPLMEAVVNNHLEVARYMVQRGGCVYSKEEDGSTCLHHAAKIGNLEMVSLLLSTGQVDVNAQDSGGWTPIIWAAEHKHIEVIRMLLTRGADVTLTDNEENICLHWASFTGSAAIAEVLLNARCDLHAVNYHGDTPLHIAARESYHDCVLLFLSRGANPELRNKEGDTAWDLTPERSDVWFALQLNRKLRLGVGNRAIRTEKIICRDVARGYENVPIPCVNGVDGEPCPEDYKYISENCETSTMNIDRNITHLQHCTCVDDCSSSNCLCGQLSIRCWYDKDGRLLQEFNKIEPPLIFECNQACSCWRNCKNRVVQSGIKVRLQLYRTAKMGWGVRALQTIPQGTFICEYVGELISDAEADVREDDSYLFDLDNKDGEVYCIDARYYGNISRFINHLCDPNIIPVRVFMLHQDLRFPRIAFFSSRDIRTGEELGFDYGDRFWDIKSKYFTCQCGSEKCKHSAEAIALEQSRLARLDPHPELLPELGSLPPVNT
How it was run: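 MM1.S cells exposed 48 h across a concentration range. Global H3K9Ac and H3K9me2 read by Western blot; run in duplicate.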

CYP2C19 = CYP2C19 (Homo sapiens, UniProt P33261); assay: Inhibition of CYP2C19 in human liver microsomes at 10 uM incubated for 10 mins in presence of NADPH by LC-MS/MS analysis relative to control; type: ADME
CYP2D6 = CYP2D6 (Homo sapiens, UniProt P10635); assay: Inhibition of CYP2D6 in human liver microsomes at 10 uM incubated for 10 mins in presence of NADPH by LC-MS/MS analysis relative to control; type: ADME
CYP3A4 = CYP3A4 (Homo sapiens, UniProt P08684); assay: Inhibition of CYP3A4 in human liver microsomes at 10 uM incubated for 10 mins in presence of NADPH by LC-MS/MS analysis relative to control; type: ADME
[4] = Stability of the compound in mouse pooled hepatocytes assessed as parent compound remaining incubated for 60 mins; type: ADME, cell-based, Hepatocyte; details: read-out: Stabilty
[5] = Half life in BALB/c RAG2-/- gammaC-/- mouse at 10 mg/kg, ip measured up to 24 hrs by UPLC-triple quadrupole MS analysis; type: ADME, organism-based; details: in vivo
MM1.S [6] = assay: Antitumor activity against human MM1.S cells xenografted in BALB/c RAG2-/- gammaC-/- mouse assessed as reduction in tumor volume at 10 mg/kg, ip administered for 5 consecutive days followed by 2 days rest and measured after 35 days (reference value: 3836 +/- 1696 mm3); type: functional; details: time 35 day
[7] = Toxicity in BALB/c RAG2-/- gammaC-/- mouse xenografted with human MM1.S cells assessed as effect on body weight at 10 mg/kg, ip administered for 5 consecutive days followed by 2 days rest and measured after 35 days; type: organism-based; details: in vivo, 840 h, time 35 day

Sequence of CYP3A4 (P08684 whole entry): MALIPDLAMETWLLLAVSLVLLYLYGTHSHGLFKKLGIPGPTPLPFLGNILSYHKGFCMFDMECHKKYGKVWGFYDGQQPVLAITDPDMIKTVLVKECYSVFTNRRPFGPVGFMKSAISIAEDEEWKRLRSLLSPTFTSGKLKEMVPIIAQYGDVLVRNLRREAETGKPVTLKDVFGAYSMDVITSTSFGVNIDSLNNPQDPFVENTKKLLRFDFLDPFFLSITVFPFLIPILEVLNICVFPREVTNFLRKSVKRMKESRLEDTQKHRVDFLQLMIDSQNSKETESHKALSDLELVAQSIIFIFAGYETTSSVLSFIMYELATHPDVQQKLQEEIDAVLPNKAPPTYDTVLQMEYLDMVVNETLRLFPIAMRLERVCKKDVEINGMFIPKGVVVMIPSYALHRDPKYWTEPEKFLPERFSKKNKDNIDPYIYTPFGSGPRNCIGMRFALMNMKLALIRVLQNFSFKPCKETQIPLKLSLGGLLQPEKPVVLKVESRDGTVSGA
Sequence of CYP2C19 (P33261 whole entry): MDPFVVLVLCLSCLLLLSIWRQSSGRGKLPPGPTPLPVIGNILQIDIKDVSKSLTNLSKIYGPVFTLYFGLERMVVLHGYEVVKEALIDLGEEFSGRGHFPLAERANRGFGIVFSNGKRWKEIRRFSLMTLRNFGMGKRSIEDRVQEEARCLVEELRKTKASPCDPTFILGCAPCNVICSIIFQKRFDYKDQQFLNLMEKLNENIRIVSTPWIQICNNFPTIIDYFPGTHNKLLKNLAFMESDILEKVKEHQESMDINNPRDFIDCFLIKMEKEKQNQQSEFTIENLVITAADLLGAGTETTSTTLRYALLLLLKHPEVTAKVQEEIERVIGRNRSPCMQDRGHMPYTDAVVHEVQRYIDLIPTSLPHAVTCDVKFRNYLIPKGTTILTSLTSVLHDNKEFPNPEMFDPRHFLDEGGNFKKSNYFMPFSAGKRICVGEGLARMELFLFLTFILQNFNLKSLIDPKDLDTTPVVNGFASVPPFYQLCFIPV
Sequence of DNA (cytosine-5)-methyltransferase 1 (P26358 whole entry): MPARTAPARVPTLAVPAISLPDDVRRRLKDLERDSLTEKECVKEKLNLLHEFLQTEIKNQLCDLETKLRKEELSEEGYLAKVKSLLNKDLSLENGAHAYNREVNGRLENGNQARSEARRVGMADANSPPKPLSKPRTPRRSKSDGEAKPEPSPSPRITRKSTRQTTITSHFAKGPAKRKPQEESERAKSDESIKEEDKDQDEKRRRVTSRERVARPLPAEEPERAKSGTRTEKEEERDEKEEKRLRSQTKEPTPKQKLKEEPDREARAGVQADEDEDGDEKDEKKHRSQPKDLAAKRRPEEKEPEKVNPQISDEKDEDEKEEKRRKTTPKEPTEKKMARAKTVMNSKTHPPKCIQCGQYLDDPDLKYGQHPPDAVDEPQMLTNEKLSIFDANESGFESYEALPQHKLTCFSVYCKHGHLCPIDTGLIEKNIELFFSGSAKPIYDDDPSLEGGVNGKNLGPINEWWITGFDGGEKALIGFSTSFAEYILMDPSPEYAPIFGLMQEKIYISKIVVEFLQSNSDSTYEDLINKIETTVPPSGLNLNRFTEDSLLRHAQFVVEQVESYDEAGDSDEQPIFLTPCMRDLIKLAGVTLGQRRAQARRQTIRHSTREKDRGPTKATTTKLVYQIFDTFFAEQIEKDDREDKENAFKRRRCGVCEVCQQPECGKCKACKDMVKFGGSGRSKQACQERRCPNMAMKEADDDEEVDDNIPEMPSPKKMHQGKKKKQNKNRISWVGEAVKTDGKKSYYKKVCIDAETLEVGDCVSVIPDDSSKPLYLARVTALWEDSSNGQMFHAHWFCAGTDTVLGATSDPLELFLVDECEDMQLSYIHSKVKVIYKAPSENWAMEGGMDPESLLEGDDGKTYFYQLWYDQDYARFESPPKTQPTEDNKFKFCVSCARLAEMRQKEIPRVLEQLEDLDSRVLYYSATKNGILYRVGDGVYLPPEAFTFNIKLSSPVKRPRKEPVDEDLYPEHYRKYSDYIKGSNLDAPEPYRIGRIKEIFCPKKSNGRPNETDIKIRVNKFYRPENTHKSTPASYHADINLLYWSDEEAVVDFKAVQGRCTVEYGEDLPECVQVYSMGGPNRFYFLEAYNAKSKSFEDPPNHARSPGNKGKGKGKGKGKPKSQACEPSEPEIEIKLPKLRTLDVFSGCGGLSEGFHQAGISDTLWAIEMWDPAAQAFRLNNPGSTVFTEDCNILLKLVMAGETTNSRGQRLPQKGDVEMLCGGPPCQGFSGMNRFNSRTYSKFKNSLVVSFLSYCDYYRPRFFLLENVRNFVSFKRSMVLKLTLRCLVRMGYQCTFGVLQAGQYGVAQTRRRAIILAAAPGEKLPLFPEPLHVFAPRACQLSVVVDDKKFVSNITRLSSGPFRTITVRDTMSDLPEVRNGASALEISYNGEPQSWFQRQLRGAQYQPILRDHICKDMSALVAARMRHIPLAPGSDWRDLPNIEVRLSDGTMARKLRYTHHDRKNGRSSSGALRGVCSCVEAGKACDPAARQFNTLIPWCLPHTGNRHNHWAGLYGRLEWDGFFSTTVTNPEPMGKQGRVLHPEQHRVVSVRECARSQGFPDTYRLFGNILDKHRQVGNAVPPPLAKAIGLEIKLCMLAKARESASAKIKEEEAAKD
Sequence of CYP2D6 (P10635 whole entry): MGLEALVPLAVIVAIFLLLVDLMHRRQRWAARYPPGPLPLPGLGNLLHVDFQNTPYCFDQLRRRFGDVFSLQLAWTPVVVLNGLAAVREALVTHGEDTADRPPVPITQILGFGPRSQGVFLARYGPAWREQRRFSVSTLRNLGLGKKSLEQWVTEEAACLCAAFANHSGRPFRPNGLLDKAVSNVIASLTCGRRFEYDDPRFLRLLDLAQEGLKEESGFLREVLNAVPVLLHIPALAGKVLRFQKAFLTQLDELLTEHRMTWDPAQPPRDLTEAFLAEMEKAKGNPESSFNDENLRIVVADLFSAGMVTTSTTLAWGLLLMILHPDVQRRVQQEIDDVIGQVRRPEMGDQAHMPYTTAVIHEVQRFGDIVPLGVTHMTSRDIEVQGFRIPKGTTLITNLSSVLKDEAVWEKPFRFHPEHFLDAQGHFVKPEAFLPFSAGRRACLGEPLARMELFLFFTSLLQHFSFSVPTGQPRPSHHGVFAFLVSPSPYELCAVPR

SMILES | IC50 [1] [nM] | Activity (MM1.S [2]) [%] | inhibition [3] | inhibition at 10 min, 10 µM (CYP2C19) [%] | inhibition at 10 min, 10 µM (CYP2D6) [%] | inhibition at 10 min, 10 µM (CYP3A4) [%] | remaining at 1 h [4] [%] | half-life [5] [h] | Activity (MM1.S [6]) [mm3] | Activity [7]
COc1cc2c(NCC3CCN(c4ncc(C(=O)NO)cn4)CC3)cc(-c3ccc(C)o3)nc2cc1OCCCN1CCCC1 | 1160 | 15 |  |  |  |  |  |  |  | 
COc1cc2nc(-c3ccc(C)o3)cc(NCC3CCN(c4ncc(C(=O)NO)cn4)CC3)c2cc1OC |  |  | inactive | 5.6 | 10.8 | 50.8 | 14.3 | 3.8 | 1788 | Non-Toxic
